{"source": "ChEMBL document CHEMBL1139875", "about": "“Discovery of 4-aminobutyric acid derivatives possessing anticonvulsant and antinociceptive activities: a hybrid pharmacophore approach” (2007)", "key": {"Mus musculus [1]": {"system": "Mus musculus", "assay": "Anticonvulsant activity in Swiss Albino mouse at 30 mg/kg, ip after 0.5 hr by MES test", "format": "functional, organism-based", "set-up": "dose 30 mg/kg", "summary_of_the_method": "(§1)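 Mice (Swiss, 20-25 g) given i.p. doses of 30, 100 and 300 mg/kg under ADD program protocols, three per group, examined at 0.5 and 4 h in MES, scPTZ, scSTY or scPIC seizure tests. Value is the minimum dose protecting half or more of the mice.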"}, "Mus musculus [2]": {"system": "Mus musculus", "assay": "Anticonvulsant activity in Swiss Albino mouse at 30 mg/kg, ip after 4 hrs by MES test", "format": "functional, organism-based", "set-up": "dose 30 mg/kg", "summary_of_the_method": "as §1"}, "Mus musculus [3]": {"system": "Mus musculus", "assay": "Anticonvulsant activity in Swiss Albino mouse at 300 mg/kg, ip after 0.5 hr by scPTZ test", "format": "functional, organism-based", "set-up": "dose 300 mg/kg", "summary_of_the_method": "as §1"}, "Mus musculus [4]": {"system": "Mus musculus", "assay": "Anticonvulsant activity in Swiss Albino mouse at 300 mg/kg, ip after 0.5 hr by scSTY test", "format": "functional, organism-based", "set-up": "dose 300 mg/kg", "summary_of_the_method": "as §1"}, "Mus musculus [5]": {"system": "Mus musculus", "assay": "Anticonvulsant activity in Swiss Albino mouse at 300 mg/kg, ip after 4 hrs by scSTY test", "format": "functional, organism-based", "set-up": "dose 300 mg/kg", "summary_of_the_method": "as §1"}, "Mus musculus [6]": {"system": "Mus musculus", "assay": "Anticonvulsant activity in Swiss Albino mouse at 300 mg/kg, ip after 0.5 hr by scPIC test", "format": "functional, organism-based", "set-up": "dose 300 mg/kg", "summary_of_the_method": "as §1"}, "Mus musculus [7]": {"system": "Mus musculus", "assay": "Anticonvulsant activity in Swiss Albino mouse at 300 mg/kg, ip after 4 hrs by scPIC test", "format": "functional, organism-based", "set-up": "dose 300 mg/kg", "summary_of_the_method": "as §1"}, "Mus musculus [8]": {"system": "Mus musculus", "assay": "Neurotoxicity in Swiss Albino mouse at 100 mg/kg, ip after 0.5 hr by rotarod test", "format": "functional, organism-based", "set-up": "dose 100 mg/kg", "summary_of_the_method": "(§2)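 Swiss mice (20-25 g) are trained on an accelerating rotorod (10 rpm, 3.2 cm rod), then injected i.p. at 30, 100 or 300 mg/kg, with three per group. Neurotoxicity means failure to keep equilibrium for at least 1 min in each of three trials, checked at 0.5 and 4 h. The value reported is the minimum dose affecting half or more of the mice.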"}, "Mus musculus [9]": {"system": "Mus musculus", "assay": "Neurotoxicity in Swiss Albino mouse at 100 mg/kg, ip after 4 hrs by rotarod test", "format": "functional, organism-based", "set-up": "dose 100 mg/kg", "summary_of_the_method": "as §2"}, "Mus musculus [10]": {"system": "Mus musculus", "assay": "Analgesic activity in Swiss Albino mouse assessed as number of acetic acid-induced writhing per 30 min after 100 mg/kg, ip", "format": "functional", "summary_of_the_method": "(§3)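 Mice in groups of six dosed i.p. at 100 mg/kg, controls receiving 30% v/v PEG 400 in water. Writhing induced by i.p. 0.1 mL of 3% v/v acetic acid 1 h after drug. Writhes (abdominal stretch with at least one hind limb extended) counted over 30 min; % inhibition calculated. Mean ± SEM, Student's t test.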"}, "Mus musculus [11]": {"system": "Mus musculus", "assay": "Analgesic activity in Swiss Albino mouse assessed as inhibition of acetic acid-induced writhing responses at 100 mg/kg, ip", "format": "functional", "summary_of_the_method": "as §3"}}, "note": "The source made the active and inactive calls. The rule behind the calls is not given here."}
{"molecule": "O=C1NC(=O)C(c2ccccc2)(c2ccccc2)N1", "values": [{"measurement": "Activity", "setting": "Mus musculus [1]", "result": "Active"}, {"measurement": "Activity", "setting": "Mus musculus [2]", "result": "Active"}, {"measurement": "Activity", "setting": "Mus musculus [3]", "result": "inactive"}, {"measurement": "Activity", "setting": "Mus musculus [4]", "result": "inactive"}, {"measurement": "Activity", "setting": "Mus musculus [5]", "result": "inactive"}, {"measurement": "Activity", "setting": "Mus musculus [6]", "result": "inactive"}, {"measurement": "Activity", "setting": "Mus musculus [7]", "result": "inactive"}, {"measurement": "Activity", "setting": "Mus musculus [8]", "result": "Active"}, {"measurement": "Activity", "setting": "Mus musculus [9]", "result": "Active"}, {"measurement": "Activity", "setting": "Mus musculus [10]", "result": "inactive"}, {"measurement": "Activity", "setting": "Mus musculus [11]", "result": "inactive"}]}
